# Reference: article PMC5042352 (Analytical methods : advancing methods and applications, 2016)
# Read-outs that look alike come from different tables or passages of the source.
# What was measured:
# [1] = assay type: in vivo, human (Chinese male healthy subjects); conditions: for Tmax / T½ (half-life of elimination): single i.m. injection
# [2] = Stability of the analytes in human plasma at QC levels; assay type: in vitro ADME; conditions: n = 5; for Short-term Dev. (%) / Short-term MCM ± SD: 6 h, r.t.; for Short-term Dev. (%) / Short-term MCM ± SD / Long-term Dev. (%) / Long-term MCM ± SD / Freeze–thaw Dev. (%) / Freeze–thaw MCM ± SD: human plasma; for Long-term Dev. (%) / Long-term MCM ± SD: 40 days; for Long-term Dev. (%) / Long-term MCM ± SD / Freeze–thaw Dev. (%) / Freeze–thaw MCM ± SD: −40 °C; for The autosampler Dev. (24h, %) / The autosampler MCM ± SD (24h) / The autosampler Dev. (48h, %) / The autosampler MCM ± SD (48h): autosampler r.t.; for Freeze–thaw Dev. (%) / Freeze–thaw MCM ± SD: four cycles
# In short: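 QC plasma made by spiking working solution into drug-free human plasma (1:9); the phosphate ester is pre-stabilised with 2M sodium cacodylate and 50% KF. Freeze-thaw: frozen at −40 °C for 24 h, thawed at 25 °C. Short-term: 6 h at room temperature. Long-term: −40 °C for 40 days. Quantified by UPLC-MS/MS against 1/x-weighted analyte/IS peak-area-ratio calibration curves.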
# [3] = reported; cited from earlier work
# [4] = Reference formulation, mean ± SD, n = 23
# [5] = Test formulation, mean ± SD, n = 23
Short-term Dev. (%) ([2]; high QC),Short-term MCM ± SD ([2]; high QC),Long-term Dev. (%) ([2]; high QC),Long-term MCM ± SD ([2]; high QC),"The autosampler Dev. (24h, %) ([2]; high QC) [%]",The autosampler MCM ± SD (24h) ([2]; high QC),"The autosampler Dev. (48h, %) ([2]; high QC) [%]",The autosampler MCM ± SD (48h) ([2]; high QC),Freeze–thaw Dev. (%) ([2]; high QC),Freeze–thaw MCM ± SD ([2]; high QC),Short-term Dev. (%) ([2]; low QC),Short-term MCM ± SD ([2]; low QC),Long-term Dev. (%) ([2]; low QC),Long-term MCM ± SD ([2]; low QC),"The autosampler Dev. (24h, %) ([2]; low QC) [%]",The autosampler MCM ± SD (24h) ([2]; low QC),"The autosampler Dev. (48h, %) ([2]; low QC) [%]",The autosampler MCM ± SD (48h) ([2]; low QC),Freeze–thaw Dev. (%) ([2]; low QC),Freeze–thaw MCM ± SD ([2]; low QC),SMILES,further results
−8.39,3.435 ± 0.353 × 10^−9 mol·dm^−3,10.5,4.185 ± 0.616 × 10^−9 mol·dm^−3,−12.14,3.295 ± 0.304 × 10^−9 mol·dm^−3,−4.7,3.574 ± 0.531 × 10^−9 mol·dm^−3,2.2,3.832 ± 0.330 × 10^−9 mol·dm^−3,9.09,0.214 ± 0.020 × 10^−9 mol·dm^−3,4.54,0.205 ± 0.027 × 10^−9 mol·dm^−3,5.68,0.208 ± 0.022 × 10^−9 mol·dm^−3,−5.68,0.185 ± 0.025 × 10^−9 mol·dm^−3,12.5,0.221 ± 0.335 × 10^−9 mol·dm^−3,"CCC(=O)O[C@]1(C(=O)CO)[C@@H](C)C[C@H]2[C@@H]3CCC4=CC(=O)C=C[C@]4(C)[C@@]3(F)[C@@H](O)C[C@@]21C [B17P, betamethasone 17-monopropionate]","AUC0–∞ [1, 4]: 281.7 ± 91.50 × 10^−9 mol·dm^−3·h^−1; Tmax [1, 4]: 17.74 ± 13.04 h; T½ (half-life of elimination) [1, 4]: 106.6 ± 35.93 h; AUC0–∞ [1, 5]: 305.4 ± 108.1 × 10^−9 mol·dm^−3·h^−1; Tmax [1, 5]: 19.83 ± 12.27 h; T½ (half-life of elimination) [1, 5]: 101.3 ± 39.43 h; AUC0–t ([1]; Test formulation, t = 4 h (BDP), 120 h (BOH), 360 h (B17P), mean ± SD, n = 23): 259.2 ± 89.1 × 10^−9 mol·dm^−3·h^−1; Short-term Dev. (%) ([2]; middle QC): 2.08%; Short-term MCM ± SD ([2]; middle QC): 1.196 ± 0.112 × 10^−9 mol·dm^−3; Long-term Dev. (%) ([2]; middle QC): 5.91%; Long-term MCM ± SD ([2]; middle QC): 1.241 ± 0.129 × 10^−9 mol·dm^−3; The autosampler Dev. (24h, %) ([2]; middle QC): 7.80%; The autosampler MCM ± SD (24h) ([2]; middle QC): 1.266 ± 0.094 × 10^−9 mol·dm^−3; The autosampler Dev. (48h, %) ([2]; middle QC): −5.02%; The autosampler MCM ± SD (48h) ([2]; middle QC): 1.114 ± 0.129 × 10^−9 mol·dm^−3; Freeze–thaw Dev. (%) ([2]; middle QC): 6.62%; Freeze–thaw MCM ± SD ([2]; middle QC): 1.250 ± 0.112 × 10^−9 mol·dm^−3; elimination half-life time [3]: 80.8 h"
−8.64,3.944 ± 0.303 × 10^−9 mol·dm^−3,−9.13,3.924 ± 0.078 × 10^−9 mol·dm^−3,−8.3,3.960 ± 0.160 × 10^−9 mol·dm^−3,−9.13,3.924 ± 0.171 × 10^−9 mol·dm^−3,−2.48,4.211 ± 0.301 × 10^−9 mol·dm^−3,2.97,0.463 ± 0.062 × 10^−9 mol·dm^−3,8.42,0.488 ± 0.067 × 10^−9 mol·dm^−3,7.92,0.486 ± 0.020 × 10^−9 mol·dm^−3,−0.5,0.448 ± 0.038 × 10^−9 mol·dm^−3,2.97,0.463 ± 0.024 × 10^−9 mol·dm^−3,"CCC(=O)OCC(=O)[C@@]1(O)[C@@H](C)C[C@H]2[C@@H]3CCC4=CC(=O)C=C[C@]4(C)[C@@]3(F)[C@@H](O)C[C@@]21C [B21P, betamethasone 21-monopropionate]","plasma concentration in healthy subjects' plasma samples (detectability) ([1]; after i.m. injection of the compound medicine BSP and BDP): slightly above the LLOQ; Short-term Dev. (%) ([2]; middle QC): −2.87%; Short-term MCM ± SD ([2]; middle QC): 1.873 ± 0.094 × 10^−9 mol·dm^−3; Long-term Dev. (%) ([2]; middle QC): −1.98%; Long-term MCM ± SD ([2]; middle QC): 1.891 ± 0.143 × 10^−9 mol·dm^−3; The autosampler Dev. (24h, %) ([2]; middle QC): 2.05%; The autosampler MCM ± SD (24h) ([2]; middle QC): 1.993 ± 0.129 × 10^−9 mol·dm^−3; The autosampler MCM ± SD (48h) ([2]; middle QC): 2.007 ± 0.156 × 10^−9 mol·dm^−3; Freeze–thaw Dev. (%) ([2]; middle QC): 1.08%; Freeze–thaw MCM ± SD ([2]; middle QC): 1.949 ± 0.147 × 10^−9 mol·dm^−3"
